From ChEMBL document CHEMBL2434839, “Isoxazole derivatives as potent transient receptor potential melastatin type 8 (TRPM8) agonists” (Eur J Med Chem, 2013)
pEC50: −log10 of the molar value. Calls of active or inactive are those of the source. The rule behind the calls is not given here.

Columns and labels:
F11 [1] = experiment: Agonist activity at TRPM8 in differentiated rat/mouse F11 cells assessed as increase in intracellular Ca2+ level at 1 to 500 uM by Fura-2-AM based fluorescence assay relative to menthol; assay type: cell-based
Summary of the method: (§1)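 Differentiated F11 cells (≥72 h in 2% FBS plus retinoic acid) in Normal Krebs, pH 7.4, room temperature. Compounds perfused over the stated ranges. Fura-2 340/380 nm ratio read every 3 s after background correction. Peak F/F0 normalized to the maximal menthol response for efficacy. For potency, F/F0 was normalized to each compound's own maximum and fitted to y = max/(1 + […])^n.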

[2] = (§2) Agonist activity at TRPM8 in differentiated rat/mouse F11 cells assessed as increase in intracellular Ca2+ level by Fura-2-AM based fluorescence assay; assay type: cell-based
Summary of the method: (§3)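 In differentiated F11 cells, L-menthol was perfused for 20 s at 1–300 µM in Normal Krebs, pH 7.4, room temperature. Fura-2 340/380 ratio was imaged every 3 s as F/F0. EC50 came from a fit to y = max/(1 + x/EC50)^n. Mean ± SEM of 23–28 determinations over at least 3 sessions.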

F11 [3] = experiment: as §2; assay type: cell-based; summary of the method: as §3
F11 [4] = experiment: Agonist activity at TRPM8 in differentiated rat/mouse F11 cells assessed as increase in intracellular Ca2+ level at 0.1 to 300 uM by Fura-2-AM based fluorescence assay relative to menthol; assay type: cell-based; summary of the method: as §1
Mus musculus [5] = experiment: Potentiation of acetone-induced cold allodynic response in Swiss CD-1 mouse chronic constriction injury model applied topically 20 mins prior to acetone-challenge measured for 7 to 9 mins post acetone-challenge; assay type: functional, organism-based
Summary of the method: (§4)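 Male Swiss CD1 mice (30–35 g) with sciatic nerve chronic constriction injury under xylazine/ketamine i.p. Day 14: 50 µl of compound at 20% w/v in absolute ethanol applied topically to the operated paw (vehicle: ethanol). After 20 min, acetone applied. Brisk paw withdrawals counted in three 2-min windows about 5 min apart, as totals and per phase. n = 6 per group.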

Mus musculus [6] = experiment: Potentiation of acetone-induced cold allodynic response in Swiss CD-1 mouse chronic constriction injury model applied topically 20 mins prior to acetone-challenge measured up to 2 mins post acetone-challenge; assay type: functional, organism-based; summary of the method: as §4
Mus musculus [7] = experiment: Potentiation of acetone-induced cold allodynic response in Swiss CD-1 mouse chronic constriction injury model applied topically 20 mins prior to acetone-challenge measured for 14 to 16 mins post acetone-challenge; assay type: functional, organism-based; summary of the method: as §4
F11 [8] = experiment: Agonist activity at TRPM8 in differentiated rat/mouse F11 cells assessed as increase in intracellular Ca2+ level at 10 to 1000 uM by Fura-2-AM based fluorescence assay relative to menthol; assay type: cell-based; summary of the method: as §1
Mus musculus [9] = experiment: Potentiation of acetone-induced cold allodynic response in Swiss CD-1 mouse chronic constriction injury model applied topically 20 mins prior to acetone-challenge; assay type: functional, organism-based; summary of the method: as §4
F11 [10] = experiment: Agonist activity at TRPM8 in differentiated rat/mouse F11 cells assessed as increase in intracellular Ca2+ level at 0.01 to 100 uM by Fura-2-AM based fluorescence assay relative to menthol; assay type: cell-based; summary of the method: as §1
F11 [11] = experiment: Agonist activity at TRPM8 in differentiated rat/mouse F11 cells assessed as increase in intracellular Ca2+ level at 0.3 to 100 uM by Fura-2-AM based fluorescence assay relative to menthol; assay type: cell-based; summary of the method: as §1
F11 [12] = experiment: Agonist activity at TRPM8 in differentiated rat/mouse F11 cells assessed as increase in intracellular Ca2+ level at 0.001 to 30 uM by Fura-2-AM based fluorescence assay relative to menthol; assay type: cell-based; summary of the method: as §1
F11 [13] = experiment: Agonist activity at TRPM8 in differentiated rat/mouse F11 cells assessed as increase in intracellular Ca2+ level at 0.01 to 30 uM by Fura-2-AM based fluorescence assay relative to menthol; assay type: cell-based; summary of the method: as §1
F11 [14] = experiment: Agonist activity at TRPM8 in differentiated rat/mouse F11 cells assessed as increase in intracellular Ca2+ level at 1 to 100 uM by Fura-2-AM based fluorescence assay relative to menthol; assay type: cell-based; summary of the method: as §1
F11 [15] = experiment: Agonist activity at TRPM8 in differentiated rat/mouse F11 cells assessed as effect on intracellular Ca2+ level at 100 uM by Fura-2-AM based fluorescence assay in presence of TRPM8 antagonist BCTC; assay type: cell-based
Summary of the method: (§5)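 Fura-2 ratiometric Ca2+ imaging in F11 cells differentiated ≥72 h in medium with 2% FBS and retinoic acid, on poly-L-lysine coverslips, at room temperature in Normal Krebs (mM: NaCl 160, KCl 5.5, CaCl2 1.5, MgSO4 1.2, HEPES 10, glucose 10, pH 7.4). Menthol 100 µM perfused alone, with BCTC co-perfusion, or in Ca2+-free solution plus 1 mM EDTA. Peak F/F0 quantified.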

F11 [16] = experiment: Agonist activity at TRPM8 in differentiated rat/mouse F11 cells at 100 uM treated in Ca2+-free solution by Fura-2-AM based fluorescence assay; assay type: cell-based; summary of the method: as §5
[17] = (§6) Agonist activity at TRPM8 in differentiated rat/mouse F11 cells assessed as increase in intracellular Ca2+ level measured after 20 seconds by Fura-2-AM based fluorescence assay; assay type: cell-based; summary of the method: as §3
F11 [18] = experiment: as §6; assay type: cell-based; summary of the method: as §3
F11 [19] = experiment: Agonist activity at TRPM8 in differentiated rat/mouse F11 cells assessed as increase in intracellular Ca2+ level at 1 to 300 uM measured after 1 to 15 seconds by Fura-2-AM based fluorescence assay; assay type: cell-based; summary of the method: as §3

Compound	pEC50 [2]	Activity (F11 [3])	Activity (Mus musculus [5])	Activity (Mus musculus [6])	Activity (Mus musculus [7])	also measured
Cc1cc(NCC(C)C)on1	4.32	Dose-dependent effect	–	–	–	Efficacy (F11 [1]): 36%
Cc1cc(NCc2ccc([N+](=O)[O-])cc2)no1	4.72	Dose-dependent effect	–	–	–	Efficacy (F11 [4]): 74%
Cc1cc(NCc2ccccc2)no1	3.40	Dose-dependent effect	inactive	inactive	inactive	Efficacy (F11 [8]): 82%; Activity (Mus musculus [9]): inactive
CCCCNc1cc(C)no1	4.00	Dose-dependent effect	–	–	–	Efficacy (F11 [8]): 32%
Cc1cc(NCC2CCCCC2)no1	4.86	Dose-dependent effect	–	–	–	Efficacy (F11 [11]): 64%
CCCCNc1ccon1	4.76	Dose-dependent effect	–	–	–	Efficacy (F11 [14]): 69%
CC(C)CNc1ccon1	4.88	Dose-dependent effect	–	–	–	Efficacy (F11 [14]): 72%
CC(C)[C@@H]1CC[C@@H](C)C[C@H]1O [LEVOMENTHOL]	–	–	Active	inactive	inactive	Activity (F11 [15]): inactive; Activity (F11 [16]): inactive; pEC50 [17]: 4.63; Activity (F11 [18]): Dose-dependent effect; Activity (F11 [19]): Active

Further lines, with some results ahead:

pEC50 [2]	Compound	Activity (F11 [3])	Activity (Mus musculus [5])	Activity (Mus musculus [6])	Activity (Mus musculus [7])	also measured
4.92	Cc1cc(NCc2ccccc2[N+](=O)[O-])no1	Dose-dependent effect	–	–	–	Efficacy (F11 [4]): 66%
6.30	Cc1cc(NCCC(C)C)no1	Dose-dependent effect	inactive	Active	inactive	Efficacy (F11 [10]): 66%; Activity (Mus musculus [9]; TDE = time-dependent effect): tde
7.00	Cc1cc(NC(C)C)no1	Dose-dependent effect	inactive	Active	inactive	Efficacy (F11 [12]): 53%; Activity (Mus musculus [9]; TDE = time-dependent effect): tde
6.80	Cc1cc(NCC(C)C)no1	Dose-dependent effect	inactive	Active	inactive	Efficacy (F11 [13]): 58%; Activity (Mus musculus [9]; TDE = time-dependent effect): tde
5.44	CCCCNc1cc(C)on1	Dose-dependent effect	inactive	Active	inactive	Efficacy (F11 [10]): 89%; Activity (Mus musculus [9]): inactive
